Counter-ions that a name gives are not always drawn. Marks after values point to notes of the source that are not given here.
Assays:
[1] = target: T1, human TRPA1 endogenously expressed in WI-38 fibroblasts (Homo sapiens, UniProt O75762); experiment: Fluo4 [Ca2+]i assay in WI-38 fibroblasts; type: cell-based; conditions: for agonist effect on Fluo4 fluorescence ([Ca2+]i) in WI-38 cells: 300 µM; for effect of antagonist on response to AITC / effect of antagonist preincubation on response to FFA: antagonist 20 µM; for effect of antagonist on response to AITC: AITC 33 µM; for effect of antagonist preincubation on response to FFA: FFA 33 µM; for antagonist effect on the response induced by FFA or AITC: 100 µM added 2 min before the agonist, data not shown
T1 sequence (O75762 whole entry): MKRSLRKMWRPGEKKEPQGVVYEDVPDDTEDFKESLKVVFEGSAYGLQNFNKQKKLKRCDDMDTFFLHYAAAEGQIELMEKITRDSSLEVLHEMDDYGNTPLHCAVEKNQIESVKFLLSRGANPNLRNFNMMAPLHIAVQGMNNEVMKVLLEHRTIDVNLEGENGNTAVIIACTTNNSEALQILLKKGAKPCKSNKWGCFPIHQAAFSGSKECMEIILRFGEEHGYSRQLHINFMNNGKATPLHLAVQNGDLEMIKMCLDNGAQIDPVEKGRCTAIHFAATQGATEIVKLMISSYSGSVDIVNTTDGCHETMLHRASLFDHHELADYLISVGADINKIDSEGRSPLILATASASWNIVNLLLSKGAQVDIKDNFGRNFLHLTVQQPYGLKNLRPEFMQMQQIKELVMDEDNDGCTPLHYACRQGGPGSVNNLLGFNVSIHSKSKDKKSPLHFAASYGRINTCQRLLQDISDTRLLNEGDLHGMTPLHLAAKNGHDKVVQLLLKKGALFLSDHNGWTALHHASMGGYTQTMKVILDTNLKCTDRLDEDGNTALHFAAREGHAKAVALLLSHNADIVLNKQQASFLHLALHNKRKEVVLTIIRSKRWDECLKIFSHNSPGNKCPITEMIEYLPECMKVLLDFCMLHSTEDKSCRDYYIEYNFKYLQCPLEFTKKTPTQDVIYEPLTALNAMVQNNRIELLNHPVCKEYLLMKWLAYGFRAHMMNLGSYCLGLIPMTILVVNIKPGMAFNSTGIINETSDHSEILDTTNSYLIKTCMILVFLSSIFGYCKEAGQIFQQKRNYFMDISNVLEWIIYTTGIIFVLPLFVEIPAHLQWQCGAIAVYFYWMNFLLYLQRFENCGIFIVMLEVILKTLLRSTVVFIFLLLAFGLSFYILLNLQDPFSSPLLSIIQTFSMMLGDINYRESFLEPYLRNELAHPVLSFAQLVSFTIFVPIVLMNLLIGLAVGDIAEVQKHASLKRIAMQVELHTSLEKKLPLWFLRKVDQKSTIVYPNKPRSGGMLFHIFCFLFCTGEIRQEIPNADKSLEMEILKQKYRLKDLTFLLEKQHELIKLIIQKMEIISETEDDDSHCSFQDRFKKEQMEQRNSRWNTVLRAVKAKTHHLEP

[2] = target: human TRPA1 Cys621Ser, Cys641Ser and Cys665Ser triple mutant (Homo sapiens, UniProt O75762, C621S/C641S/C665S); experiment: Currents of human TRPA1 triple cysteine mutant; type: cell-based; conditions: HH, unpublished results
human TRPA1 Cys621Ser, Cys641Ser and Cys665Ser triple mutant, sequence (O75762 whole entry C621S/C641S/C665S): as the sequence (O75762 whole entry) above, with C621S, C641S, C665S counted along it

rat TRPA1 = rat TRPA1 (Rattus norvegicus, UniProt Q6RI86); experiment: Two-electrode voltage clamp of Xenopus oocytes expressing rat TRPA1; type: cell-based; conditions: for interaction with AITC, CA, or cold on channel activation: 30 µM fenamate with 3 µM AITC or CA, or 14°C; for EC50: nominally Ca2+-free bath; for current evoked by agonist alone, % of that evoked by 30 µM FFA: 3 µM agonist alone; for effect on current in TRPA1-expressing oocytes: 300 µM
rat TRPA1, sequence (Q6RI86 whole entry): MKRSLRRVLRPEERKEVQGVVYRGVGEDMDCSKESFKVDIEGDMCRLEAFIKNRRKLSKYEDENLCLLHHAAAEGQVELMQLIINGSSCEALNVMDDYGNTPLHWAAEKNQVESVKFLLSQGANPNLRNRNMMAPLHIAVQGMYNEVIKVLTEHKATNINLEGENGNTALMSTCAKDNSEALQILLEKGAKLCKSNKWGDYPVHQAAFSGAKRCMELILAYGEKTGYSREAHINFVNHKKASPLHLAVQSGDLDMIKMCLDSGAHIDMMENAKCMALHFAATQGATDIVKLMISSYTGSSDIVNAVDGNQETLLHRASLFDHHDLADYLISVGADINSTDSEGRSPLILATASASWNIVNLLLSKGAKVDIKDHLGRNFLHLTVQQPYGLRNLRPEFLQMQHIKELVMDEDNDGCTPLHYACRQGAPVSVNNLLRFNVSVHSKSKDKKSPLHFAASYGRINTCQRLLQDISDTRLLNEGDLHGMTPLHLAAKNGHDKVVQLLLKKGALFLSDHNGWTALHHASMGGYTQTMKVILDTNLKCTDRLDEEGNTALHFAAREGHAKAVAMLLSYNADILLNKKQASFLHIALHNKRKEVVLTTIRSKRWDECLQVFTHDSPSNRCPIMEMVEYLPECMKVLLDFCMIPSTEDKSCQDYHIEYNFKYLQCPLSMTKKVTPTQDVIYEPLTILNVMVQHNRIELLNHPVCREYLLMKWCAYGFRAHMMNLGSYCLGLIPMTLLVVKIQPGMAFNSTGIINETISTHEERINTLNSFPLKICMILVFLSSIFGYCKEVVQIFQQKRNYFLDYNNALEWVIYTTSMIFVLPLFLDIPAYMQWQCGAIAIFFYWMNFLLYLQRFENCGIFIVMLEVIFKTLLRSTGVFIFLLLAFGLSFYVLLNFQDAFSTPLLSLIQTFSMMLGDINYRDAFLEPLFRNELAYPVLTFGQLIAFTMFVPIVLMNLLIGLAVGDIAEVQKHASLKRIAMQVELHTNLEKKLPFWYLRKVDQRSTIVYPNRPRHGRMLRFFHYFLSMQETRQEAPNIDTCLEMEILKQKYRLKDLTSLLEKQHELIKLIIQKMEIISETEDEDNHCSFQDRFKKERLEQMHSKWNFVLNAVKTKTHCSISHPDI

HEK293 cells = experiment: Fluo4 [Ca2+]i assay in parental HEK293 cells; type: cell-based; conditions: 300 µM
Procedure, shortened: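 Wild-type HEK293 cells in DMEM (4.5 mg/ml glucose, 10% heat-inactivated FBS, penicillin/streptomycin), plated on polyornithine-treated wells for 14–18 hrs. Loaded with Fluo4-AM (2 µM, 60 min, 37°C) in ECS with 2 mM probenecid, then washed. Test compound was given robotically at 300 µM final. Fluorescence was read on a plate reader at ex 494/em 525 nm, 0.67 Hz, 20–25°C.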

[3] = tested on: TRPA1 channels heterologously expressed in mammalian cells and Xenopus oocytes; conditions: read-out: EC50 reported in the literature; as low as; cited from earlier work
[4] = target: T1, human TRPA1 endogenously expressed in WI-38 fibroblasts; experiment: Whole-cell recordings of WI-38 cells; type: cell-based; conditions: ruthenium red 30 µM in the bath
Procedure, shortened: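 WI-38 cells grown in MEM with 10% heat-inactivated FBS and penicillin/streptomycin at 37°C, 5% CO₂. Cells were detached with 0.05% trypsin plus 0.53 mM EDTA in Ca²⁺/Mg²⁺-free HBSS for 5–10 min, held at 37°C, then settled on polyornithine-coated coverslips for 3–5 min before perfusion. Whole-cell voltage clamp was sampled at 5 kHz, with 100 ms ramps from −100 to +100 mV (holding −60 mV) applied every 0.5 s.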

human TRPA1 = human TRPA1 (Homo sapiens, UniProt O75762); experiment: Fluo4 [Ca2+]i assay in HEK-A1 cells; type: cell-based; conditions: for nH (Hill coefficient): HEK-A1 cells
human TRPA1, sequence (O75762 whole entry): as the sequence (O75762 whole entry) above

In the case of `CC(=O)Oc1ccccc1C(=O)O` [acetylsalicylic acid, Acetylsalicylic acid], the “agonist effect on Fluo4 fluorescence ([Ca2+]i) in WI-38 cells” value (shortened to “agonist effect on Fluo4 fluorescence”) [1] is reported as “did not act as agonists”.
In the case of `CC1CCC(C(C)C)C(O)C1` (stereo not drawn) [menthol], the “concentration-response curve in triple cysteine mutant” value [2] is reported as “right-shifted”.
With `O=C(O)c1cccnc1Nc1cccc(C(F)(F)F)c1` [NFA, niflumic acid] the EC50 [1] was 28 ± 3 µM, the “agonist effect on Fluo4 fluorescence” value [1] was “increased the Fluo4 fluorescence” and the “nH (Hill coefficient)” value ([1]; WI-38 cells) was 1.4 ± 0.2. For the same molecule, the threshold of activation (rat TRPA1) was 10 to 30 µM, the “interaction with AITC, CA, or cold on channel activation” value (rat TRPA1) was “positive synergistic effects” and the “Hill co-efficient at +100 mV” value (rat TRPA1; +100 mV) was 2.6 ± 0.3. For the same molecule, the EC50 (rat TRPA1; EC50 for current activation at +100 mV, +100 mV) was 240 ± 12 µM, the EC50 (rat TRPA1; EC50 for current activation at −100 mV, −100 mV) was 540 ± 27 µM and the “Hill co-efficient at −100 mV” value (rat TRPA1; −100 mV) was 2.1 ± 0.2. The “effect on Fluo4 fluorescence in HEK293 cells” value (from here on “effect … in HEK293 cells”) (HEK293 cells) was “little effect”.
In the case of `C=CC=O` [acrolein], the “agonist effect on Fluo4 fluorescence” value [1] is given as “rapid fluorescence increase”, the “nH (Hill coefficient)” value ([1]; WI-38 cells) is given as 1.0 ± 0.1 and the EC50 [3] is given as 0.8 µM.
For `O=C/C=C/c1ccccc1` [CA, cinnamaldehyde], the EC50 [1] was 400 ± 41 µM, the “agonist effect on Fluo4 fluorescence” value [1] was “rapid fluorescence increase” and the “nH (Hill coefficient)” value ([1]; WI-38 cells) was 0.9 ± 0.1. For the same molecule, the “current evoked by agonist alone, % of that evoked by 30 µM FFA” value (from here on “current evoked by agonist alone, %”) (rat TRPA1; +100 mV) was 44 ± 16%, the “current evoked by agonist alone, %” value (rat TRPA1; −100 mV) was 45 ± 8% and the EC50 [3] was 6.5 µM.
For `N.N.N.N.N.N.N.N.N.N.N.N.N.N.[Cl-].[Cl-].[Cl-].[Cl-].[Cl-].[Cl-].[O-2].[O-2].[Ru+3].[Ru+3].[Ru+4]` [ruthenium red], the “effect of antagonist on response to AITC” value [1] was “blocked”, the IC50 ([1]; read-out: IC50 for inhibition of the response to FFA, curve not shown) was 2.1 µM and the “effect on FFA-induced whole-cell currents” value [4] was “completely abolished”.
For `CC(=C\c1ccc(Cl)cc1)/C(C)=N/O` [AP-18], the “effect of antagonist on response to AITC” value [1] was “blocked” and the “effect of antagonist preincubation on response to FFA” value [1] was “inhibited”.
For `COc1ccc2cc([C@H](C)C(=O)O)ccc2c1` [naproxen, (S)-naproxen], the “antagonist effect on the response induced by FFA or AITC” value [1] was “do not act as antagonists”, the “agonist effect on Fluo4 fluorescence” value [1] was “fail to activate” and the “effect on current in TRPA1-expressing oocytes” value (from here on “effect on current”) (rat TRPA1) was “did not have an effect”.
With `Cc1cccc(Nc2ccccc2C(=O)O)c1C` [MFA, mefenamic acid] the “agonist effect on Fluo4 fluorescence” value [1] was “increased the Fluo4 fluorescence”, the “nH (Hill coefficient)” value ([1]; WI-38 cells) was 1.5 ± 0.2 and the “interaction with AITC, CA, or cold on channel activation” value (rat TRPA1) was “positive synergistic effects”. The “effect … in HEK293 cells” value (HEK293 cells) was “little effect”.
In the case of `COC(=O)C1=C(C)NC(C)=C(C(=O)OC)C1c1ccccc1[N+](=O)[O-]` [nifedipine], the EC50 [1] is reported as 157 ± 8 µM, the “agonist effect on Fluo4 fluorescence” value [1] is reported as “rapid fluorescence increase” and the “nH (Hill coefficient)” value ([1]; WI-38 cells) is reported as 1.1 ± 0.1. For the same molecule, the EC50 (human TRPA1) was 140 ± 23 µM, the “nH (Hill coefficient)” value (human TRPA1) was 1.0 ± 0.1 and the EC50 [3] was 0.4 µM.
For `NCCOB(c1ccccc1)c1ccccc1` [2APB, 2-aminoethoxydiphenyl borate], the “concentration-response curve in triple cysteine mutant” value [2] was “right-shifted”.
In the case of `C=CCN=C=S` [AITC, allyl isothiocyanate], the “agonist effect on Fluo4 fluorescence” value [1] is reported as “rapid fluorescence increase”, the “nH (Hill coefficient)” value ([1]; WI-38 cells) is reported as 1.0 ± 0.1 and the “nH (Hill coefficient)” value (human TRPA1) is reported as 0.8 ± 0.1. The “current evoked by agonist alone, %” value (rat TRPA1; +100 mV) was 45 ± 14%, the “current evoked by agonist alone, %” value (rat TRPA1; −100 mV) was 51 ± 10% and the EC50 [3] was 5 µM.
In the case of `CC(C)Cc1ccc([C@H](C)C(=O)O)cc1` [ibuprofen, (S)-(+)-ibuprofen], the “agonist effect on Fluo4 fluorescence” value [1] is reported as “did not act as agonists”.
For `COc1ccc2c(c1)c(CC(=O)O)c(C)n2C(=O)c1ccc(Cl)cc1` [indomethacin], the EC50 [1] was 470 ± 54 µM, the “agonist effect on Fluo4 fluorescence” value [1] was “increased the Fluo4 fluorescence” and the “nH (Hill coefficient), fixed to make the fit” value ([1]; WI-38 cells, nH was fixed to 1.5) was 1.5 ^b. The “effect on current” value (rat TRPA1) was “caused current increases” and the “effect … in HEK293 cells” value (HEK293 cells) was “little effect”.
In the case of `O=C(c1ccccc1)c1ccc2n1CCC2C(=O)O` (stereo not drawn) [ketorolac, ketorolac tromethamine salt], the “antagonist effect on the response induced by FFA or AITC” value [1] is reported as “do not act as antagonists”, the “agonist effect on Fluo4 fluorescence” value [1] is reported as “fail to activate” and the “effect on current” value (rat TRPA1) is reported as “did not have an effect”.
For `CC(C(=O)O)c1ccc(-c2ccccc2)c(F)c1` (racemic) [flurbiprofen, (±)-flurbiprofen], the EC50 [1] was 342 ± 6 µM, the “agonist effect on Fluo4 fluorescence” value [1] was “increased the Fluo4 fluorescence” and the “nH (Hill coefficient)” value ([1]; WI-38 cells) was 1.5 ± 0.1. The EC50 (human TRPA1) was 310 ± 66 µM, the “nH (Hill coefficient)” value (human TRPA1) was 2.0 ± 0.3 and the “effect on current” value (rat TRPA1) was “caused current increases”. For the same molecule, the “effect … in HEK293 cells” value (HEK293 cells) was “little effect”.
For `CC(C(=O)O)c1cccc(C(=O)c2ccccc2)c1` (stereo not drawn) [ketoprofen, Ketoprofen], the EC50 [1] was over 500 µM, the “agonist effect on Fluo4 fluorescence” value [1] was “increased the Fluo4 fluorescence” and the “effect on current” value (rat TRPA1) was “very weak activator”. The “effect … in HEK293 cells” value (HEK293 cells) was “little effect”.
In the case of `CC(C)c1ccc(NC(=O)Cn2cnc3c2c(=O)n(C)c(=O)n3C)cc1` [HC-030031], the “effect of antagonist on response to AITC” value [1] is reported as “blocked” and the “effect of antagonist preincubation on response to FFA” value [1] is reported as “inhibited”.
With `O=C(O)Cc1ccccc1Nc1c(Cl)cccc1Cl` [diclofenac, Diclofenac sodium salt] the “agonist effect on Fluo4 fluorescence” value [1] was “increased the Fluo4 fluorescence”, the “nH (Hill coefficient)” value ([1]; WI-38 cells) was 1.3 ± 0.2 and the “effect on current” value (rat TRPA1) was “caused current increases”. The “effect … in HEK293 cells” value (HEK293 cells) was “little effect”.
